These results are taken from ChEMBL document CHEMBL1134694, “Discovery of macrocyclic hydroxamic acids containing biphenylmethyl derivatives at P1', a series of selective TNF-alpha converting enzyme inhibitors with potent cellular activity in the inhibition of TNF-alpha release” (J Med Chem, 2001).

Test [1] has as its target 72 kDa type IV collagenase (Homo sapiens, UniProt P08253).
Another test addresses Collagenase 3 (Homo sapiens, UniProt P45452). Description: Inhibition of matrix metalloprotease-13.
The species named for test [2] is Homo sapiens. Description: Inhibition of TNF-alpha release in LPS-stimulated human whole blood assay(WBA). Type of test: functional, organism-based. The procedure, abridged: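 Human whole blood stimulated with LPS; inhibition of TNF-alpha release measured in blood from three separate donors.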
The target in test [3] is Matrix metalloproteinase-14 (Homo sapiens, UniProt P50281). The test is described as follows: Inhibition of matrix metalloprotease-14.
The next test has as its target Neutrophil collagenase (Homo sapiens, UniProt P22894). Description: Inhibition of matrix metalloprotease-8.
Test [4] addresses Disintegrin and metalloproteinase domain-containing protein 17 (Sus scrofa, UniProt O77636).
Test [5] has as its target Macrophage metalloelastase (Homo sapiens, UniProt P39900). Description: Inhibition of matrix metalloprotease-12.
The target in test [6] is T1, Interstitial collagenase (Homo sapiens, UniProt P03956).
T1 sequence (P03956 whole entry): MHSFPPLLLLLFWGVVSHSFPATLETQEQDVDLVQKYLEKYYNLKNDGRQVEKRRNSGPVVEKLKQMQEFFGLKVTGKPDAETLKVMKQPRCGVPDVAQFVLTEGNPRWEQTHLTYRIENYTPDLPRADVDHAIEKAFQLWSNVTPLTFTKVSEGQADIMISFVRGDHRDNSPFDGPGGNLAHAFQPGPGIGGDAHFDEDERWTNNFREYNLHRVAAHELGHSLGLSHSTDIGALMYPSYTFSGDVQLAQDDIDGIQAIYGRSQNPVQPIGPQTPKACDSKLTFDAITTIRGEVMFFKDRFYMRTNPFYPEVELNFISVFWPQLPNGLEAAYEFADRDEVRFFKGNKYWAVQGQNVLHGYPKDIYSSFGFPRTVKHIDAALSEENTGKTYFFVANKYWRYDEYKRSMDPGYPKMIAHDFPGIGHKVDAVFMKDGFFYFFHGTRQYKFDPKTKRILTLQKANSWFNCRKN
The test is described as follows: Inhibition of matrix metalloprotease-1.

For test [7], the species on record is Homo sapiens. Description: Binding affinity against human serum protein. Type of test: functional. The essentials:
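Binding to human serum proteins, reported as the mean percentage of compound bound across three determinations.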

Test [8] deals with Matrix metalloproteinase-9 (Homo sapiens, UniProt P14780). Description: Inhibition of human matrix metalloprotease-9.
Test [9] has as its target Matrix metalloproteinase-16 (Homo sapiens, UniProt P51512). Description: Inhibition of matrix metalloprotease-16.
The target in another test is Stromelysin-1 (Homo sapiens, UniProt P08254). The test is described as follows: Inhibition of matrix metalloprotease-3.
The next test deals with Stromelysin-2 (Homo sapiens, UniProt P09238). The test is described as follows: Inhibition of matrix metalloprotease-10.
Test [10] concerns the target Matrix metalloproteinase-15 (Homo sapiens, UniProt P51511). The test is described as follows: Inhibition of matrix metalloprotease-15.
The next test has as its target T2, Matrilysin (Homo sapiens, UniProt P09237).
T2 sequence (P09237 whole entry): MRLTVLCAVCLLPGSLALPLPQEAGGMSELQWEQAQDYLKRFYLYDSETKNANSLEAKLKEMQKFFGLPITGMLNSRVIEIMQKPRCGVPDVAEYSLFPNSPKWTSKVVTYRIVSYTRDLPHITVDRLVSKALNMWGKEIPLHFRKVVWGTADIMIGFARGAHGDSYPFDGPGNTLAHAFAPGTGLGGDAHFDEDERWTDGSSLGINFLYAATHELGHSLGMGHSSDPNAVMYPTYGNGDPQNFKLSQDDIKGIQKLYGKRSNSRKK
The test is described as follows: Inhibition of matrix metalloprotease-7.

Test [11] addresses T1, Interstitial collagenase. Description: Inhibition of human matrix metalloprotease-1.

Chain of Matrix metalloproteinase-9 (P14780 whole entry): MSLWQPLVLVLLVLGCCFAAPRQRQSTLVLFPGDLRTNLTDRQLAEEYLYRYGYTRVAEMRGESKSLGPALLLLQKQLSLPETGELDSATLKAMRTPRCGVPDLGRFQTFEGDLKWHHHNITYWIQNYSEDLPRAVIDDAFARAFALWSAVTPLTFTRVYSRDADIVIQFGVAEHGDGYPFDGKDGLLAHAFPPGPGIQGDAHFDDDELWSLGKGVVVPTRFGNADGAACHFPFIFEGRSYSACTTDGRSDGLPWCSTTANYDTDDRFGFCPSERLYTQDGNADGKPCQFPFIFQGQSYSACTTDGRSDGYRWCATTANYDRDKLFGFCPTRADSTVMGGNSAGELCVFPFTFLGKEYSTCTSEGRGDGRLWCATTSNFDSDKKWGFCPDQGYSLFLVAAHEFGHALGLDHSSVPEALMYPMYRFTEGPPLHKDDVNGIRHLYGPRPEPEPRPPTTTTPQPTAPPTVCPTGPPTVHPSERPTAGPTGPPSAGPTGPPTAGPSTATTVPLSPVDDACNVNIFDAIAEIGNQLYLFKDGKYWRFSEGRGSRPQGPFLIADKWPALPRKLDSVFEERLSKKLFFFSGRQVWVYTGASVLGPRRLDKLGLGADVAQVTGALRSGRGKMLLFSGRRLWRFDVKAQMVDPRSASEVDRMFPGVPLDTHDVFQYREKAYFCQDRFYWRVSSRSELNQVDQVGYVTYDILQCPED
Chain of Macrophage metalloelastase (P39900 whole entry): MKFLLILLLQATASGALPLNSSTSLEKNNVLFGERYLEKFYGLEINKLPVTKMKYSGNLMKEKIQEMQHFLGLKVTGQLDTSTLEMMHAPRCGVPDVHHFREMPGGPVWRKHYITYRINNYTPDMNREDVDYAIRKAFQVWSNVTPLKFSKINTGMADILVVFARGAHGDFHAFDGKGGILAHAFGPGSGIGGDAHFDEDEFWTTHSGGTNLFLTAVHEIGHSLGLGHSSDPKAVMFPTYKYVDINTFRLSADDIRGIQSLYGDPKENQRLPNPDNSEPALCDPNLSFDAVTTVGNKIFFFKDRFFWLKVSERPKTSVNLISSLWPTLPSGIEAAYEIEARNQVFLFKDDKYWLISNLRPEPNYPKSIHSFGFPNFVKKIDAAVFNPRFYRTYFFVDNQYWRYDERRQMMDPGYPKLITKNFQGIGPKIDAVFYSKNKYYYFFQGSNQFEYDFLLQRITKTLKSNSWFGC
Chain of 72 kDa type IV collagenase (P08253 whole entry): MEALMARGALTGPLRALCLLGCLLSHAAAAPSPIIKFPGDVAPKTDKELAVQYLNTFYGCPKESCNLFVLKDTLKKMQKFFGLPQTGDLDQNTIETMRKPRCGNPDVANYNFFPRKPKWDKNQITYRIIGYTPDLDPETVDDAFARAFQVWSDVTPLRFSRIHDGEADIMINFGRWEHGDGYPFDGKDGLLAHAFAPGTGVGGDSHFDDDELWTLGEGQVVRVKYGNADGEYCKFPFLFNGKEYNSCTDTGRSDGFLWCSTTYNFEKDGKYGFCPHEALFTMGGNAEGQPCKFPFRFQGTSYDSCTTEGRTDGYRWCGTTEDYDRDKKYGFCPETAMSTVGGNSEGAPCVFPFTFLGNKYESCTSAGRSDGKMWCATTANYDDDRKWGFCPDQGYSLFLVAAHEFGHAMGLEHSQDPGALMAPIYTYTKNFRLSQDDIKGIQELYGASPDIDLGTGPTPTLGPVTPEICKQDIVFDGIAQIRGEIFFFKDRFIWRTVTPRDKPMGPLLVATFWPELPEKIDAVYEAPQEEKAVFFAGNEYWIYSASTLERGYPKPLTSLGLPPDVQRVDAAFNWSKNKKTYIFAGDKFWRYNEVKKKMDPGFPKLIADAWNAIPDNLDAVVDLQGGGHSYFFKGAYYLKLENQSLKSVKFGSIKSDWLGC
Chain of Stromelysin-1 (P08254 whole entry): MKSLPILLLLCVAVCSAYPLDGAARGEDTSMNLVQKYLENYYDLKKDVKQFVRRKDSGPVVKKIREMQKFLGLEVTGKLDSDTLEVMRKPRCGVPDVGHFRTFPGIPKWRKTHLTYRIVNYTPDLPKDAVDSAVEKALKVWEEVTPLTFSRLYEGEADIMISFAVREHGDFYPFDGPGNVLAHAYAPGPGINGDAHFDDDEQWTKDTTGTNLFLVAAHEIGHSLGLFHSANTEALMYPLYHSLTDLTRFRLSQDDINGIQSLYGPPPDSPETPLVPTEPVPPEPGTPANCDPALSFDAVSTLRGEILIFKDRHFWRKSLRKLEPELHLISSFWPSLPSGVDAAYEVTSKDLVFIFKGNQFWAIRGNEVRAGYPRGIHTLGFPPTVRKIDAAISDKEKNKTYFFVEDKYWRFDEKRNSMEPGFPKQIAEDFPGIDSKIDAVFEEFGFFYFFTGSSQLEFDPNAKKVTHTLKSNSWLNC
Chain of Stromelysin-2 (P09238 whole entry): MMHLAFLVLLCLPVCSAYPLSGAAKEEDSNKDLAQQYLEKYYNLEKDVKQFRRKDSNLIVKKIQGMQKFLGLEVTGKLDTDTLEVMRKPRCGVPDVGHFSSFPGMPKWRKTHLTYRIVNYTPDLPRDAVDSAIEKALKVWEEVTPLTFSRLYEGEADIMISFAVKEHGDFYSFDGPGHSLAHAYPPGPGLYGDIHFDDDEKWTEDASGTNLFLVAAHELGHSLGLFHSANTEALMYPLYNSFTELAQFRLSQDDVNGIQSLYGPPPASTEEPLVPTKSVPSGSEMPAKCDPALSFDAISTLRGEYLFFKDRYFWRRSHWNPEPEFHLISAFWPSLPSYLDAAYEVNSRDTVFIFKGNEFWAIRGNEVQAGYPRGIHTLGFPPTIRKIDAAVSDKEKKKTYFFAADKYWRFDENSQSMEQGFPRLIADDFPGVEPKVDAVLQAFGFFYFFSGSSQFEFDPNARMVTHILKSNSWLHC
Chain of Matrix metalloproteinase-15 (P51511 whole entry): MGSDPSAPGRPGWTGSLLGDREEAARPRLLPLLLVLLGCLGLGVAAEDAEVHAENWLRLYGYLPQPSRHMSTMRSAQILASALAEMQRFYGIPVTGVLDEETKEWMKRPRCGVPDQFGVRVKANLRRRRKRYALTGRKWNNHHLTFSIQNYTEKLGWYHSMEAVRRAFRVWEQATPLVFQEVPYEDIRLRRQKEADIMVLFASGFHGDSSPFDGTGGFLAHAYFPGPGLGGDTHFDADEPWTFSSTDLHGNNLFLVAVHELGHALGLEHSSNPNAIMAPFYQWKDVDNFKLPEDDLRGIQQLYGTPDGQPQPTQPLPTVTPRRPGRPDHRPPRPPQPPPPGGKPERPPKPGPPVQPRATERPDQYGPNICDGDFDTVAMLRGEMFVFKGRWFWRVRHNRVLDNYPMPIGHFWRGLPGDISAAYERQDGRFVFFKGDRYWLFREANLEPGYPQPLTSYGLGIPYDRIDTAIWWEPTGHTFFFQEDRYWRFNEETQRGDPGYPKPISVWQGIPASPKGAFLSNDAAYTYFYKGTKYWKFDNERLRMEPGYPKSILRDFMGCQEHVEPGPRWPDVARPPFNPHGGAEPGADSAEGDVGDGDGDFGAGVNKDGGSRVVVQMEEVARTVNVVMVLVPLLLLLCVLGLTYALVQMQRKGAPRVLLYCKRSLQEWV
Chain of Matrix metalloproteinase-16 (P51512 whole entry): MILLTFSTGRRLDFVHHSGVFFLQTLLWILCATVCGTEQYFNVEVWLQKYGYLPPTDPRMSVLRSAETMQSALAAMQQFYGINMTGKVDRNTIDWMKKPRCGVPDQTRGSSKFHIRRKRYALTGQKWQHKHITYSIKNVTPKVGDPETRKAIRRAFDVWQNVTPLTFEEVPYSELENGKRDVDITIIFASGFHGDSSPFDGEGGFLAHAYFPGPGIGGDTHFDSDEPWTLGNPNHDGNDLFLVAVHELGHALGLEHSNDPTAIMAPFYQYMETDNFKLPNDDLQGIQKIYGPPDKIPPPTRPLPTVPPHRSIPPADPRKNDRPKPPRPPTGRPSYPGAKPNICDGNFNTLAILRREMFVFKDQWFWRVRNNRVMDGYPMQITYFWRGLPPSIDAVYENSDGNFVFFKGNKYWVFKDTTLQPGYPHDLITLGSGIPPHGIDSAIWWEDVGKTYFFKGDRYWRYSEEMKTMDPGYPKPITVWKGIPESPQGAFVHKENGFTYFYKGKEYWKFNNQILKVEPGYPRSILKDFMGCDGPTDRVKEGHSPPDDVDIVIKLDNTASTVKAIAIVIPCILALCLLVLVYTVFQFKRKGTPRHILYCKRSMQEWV
Chain of Disintegrin and metalloproteinase domain-containing protein 17 (O77636 whole entry, the tested form may be a part): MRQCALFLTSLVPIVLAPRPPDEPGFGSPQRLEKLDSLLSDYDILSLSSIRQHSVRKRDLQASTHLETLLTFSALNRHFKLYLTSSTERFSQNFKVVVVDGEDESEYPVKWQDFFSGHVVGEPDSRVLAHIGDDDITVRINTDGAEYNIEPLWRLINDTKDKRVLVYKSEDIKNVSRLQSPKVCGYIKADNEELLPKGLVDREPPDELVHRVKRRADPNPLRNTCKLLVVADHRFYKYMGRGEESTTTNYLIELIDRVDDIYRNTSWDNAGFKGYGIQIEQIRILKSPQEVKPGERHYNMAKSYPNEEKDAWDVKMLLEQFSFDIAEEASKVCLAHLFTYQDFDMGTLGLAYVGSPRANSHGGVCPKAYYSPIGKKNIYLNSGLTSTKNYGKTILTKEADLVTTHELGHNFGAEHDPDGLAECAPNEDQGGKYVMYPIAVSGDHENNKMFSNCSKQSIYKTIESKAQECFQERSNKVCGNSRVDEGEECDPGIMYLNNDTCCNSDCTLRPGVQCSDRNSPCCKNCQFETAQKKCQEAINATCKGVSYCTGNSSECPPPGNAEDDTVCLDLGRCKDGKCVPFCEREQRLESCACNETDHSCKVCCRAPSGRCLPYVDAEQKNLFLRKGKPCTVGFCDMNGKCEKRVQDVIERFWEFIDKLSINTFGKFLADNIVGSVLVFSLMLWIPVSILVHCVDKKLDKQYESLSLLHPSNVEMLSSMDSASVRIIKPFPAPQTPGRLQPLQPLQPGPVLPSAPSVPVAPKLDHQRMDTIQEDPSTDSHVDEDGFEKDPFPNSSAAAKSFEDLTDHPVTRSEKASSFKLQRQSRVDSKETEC

On to `O=C1NCCCC[C@@H](C(=O)NCC(=O)N2CCNCC2)NC(=O)[C@H](Cc2ccc(-c3cc(C(F)(F)F)cc(C(F)(F)F)c3)cc2)[C@@H](C(=O)NO)CCCO1`, for which the Ki in test [1] is greater than 2 µM; at Collagenase 3 it was greater than 2 µM; in test [3] it was greater than 2 µM; at Neutrophil collagenase, 0.272 µM; in [4], 0.0046 µM; in test [5], 0.035 µM. Besides, the Ki (on Interstitial collagenase [6]; in test [8]; in test [9]; at Stromelysin-1; on Stromelysin-2; in test [10]) was greater than 2 µM each time. The same molecule showed a Ki at Matrilysin greater than 2 µM. For the same molecule, in the test listed under Homo sapiens [2], the IC50 was 0.18 µM. This molecule also came in with a Bound in the test filed under Homo sapiens [7] of 71%.

In the case of `CS(=O)(=O)c1ccccc1-c1ccc(C[C@H]2C(=O)N[C@H](C(=O)NCC(=O)N3CCOCC3)CCCCNC(=O)OCCC[C@@H]2C(=O)NO)cc1`, the Ki is greater than 2 µM in [1], 0.0065 µM in test [4], greater than 2 µM at Interstitial collagenase [6] and greater than 2 µM in test [8]. In addition, in the test listed under Homo sapiens [2], inhibition was half-maximal at 0.41 µM (IC50). Moreover, the Bound in the test filed under Homo sapiens [7] turned out to be 5%.

Turning to `O=C1NCCCC[C@@H](C(=O)NCC(=O)N2CCOCC2)NC(=O)[C@H](Cc2ccc(-c3c(F)cccc3F)cc2)[C@@H](C(=O)NO)CCCO1`, the Ki in test [1] is 0.00064 µM; in test [4] it was 0.0063 µM; in test [8] it was 0.021 µM; at Interstitial collagenase [11] it was greater than 2 µM. In the test filed under Homo sapiens [2], the midpoint of inhibition, the IC50, lay at 3.7 µM. In the test listed under Homo sapiens [7], the Bound worked out at 25%.

Regarding `O=C1NCCCC[C@@H](C(=O)NCC(=O)N2CCOCC2)NC(=O)[C@H](Cc2ccc(-c3ccccc3C(F)(F)F)cc2)[C@@H](C(=O)NO)CCCO1`, the Ki in test [1] is greater than 2 µM; on Collagenase 3 it was 0.653 µM; in [3] it was greater than 2 µM; at Neutrophil collagenase it was 0.126 µM; in [4], 0.0028 µM; in test [5] it was greater than 2 µM. Further, the Ki (at Interstitial collagenase [6]; in [8]; in test [9]; at Stromelysin-1; on Stromelysin-2; in [10]) was greater than 2 µM each time. At Matrilysin, this molecule gave a Ki of 0.834 µM. It took 0.07 µM to reach half-maximal inhibition in the test listed under Homo sapiens [2] (IC50). This molecule gave a Bound in the test filed under Homo sapiens [7] of 55%.

Take `CNC(=O)CNC(=O)[C@@H]1CCCCNC(=O)OCCC[C@H](C(=O)NO)[C@@H](Cc2ccc(-c3ccccc3C(F)(F)F)cc2)C(=O)N1`: the Ki was 0.45 µM in test [1], 0.0038 µM in test [4], greater than 2 µM at Interstitial collagenase [6] and 1.17 µM in test [8]. The same molecule returned an IC50 in the test listed under Homo sapiens [2] of 0.38 µM. Moreover, the Bound in the test filed under Homo sapiens [7] was 33%.

For `O=C1NCCCC[C@@H](C(=O)NCC(=O)N2CCNCC2)NC(=O)[C@H](Cc2ccc(-c3cccc(C(F)(F)F)c3)cc2)[C@@H](C(=O)NO)CCCO1`, the Ki in test [1] was 0.011 µM; in test [4] it was 0.0037 µM; at Interstitial collagenase [6] it was greater than 2 µM; in test [8], 0.091 µM. The molecule further showed an IC50 in the test listed under Homo sapiens [2] of 0.12 µM. In the test filed under Homo sapiens [7], the Bound is 29%.

In the test listed under Homo sapiens [7], `CC(C)C[C@H]1C(=O)N[C@H](C(=O)NCC(=O)N2CCOCC2)CCCCNC(=O)OCCC[C@@H]1C(=O)NO` showed a Bound of 1%.

For the molecule `NC(=O)CNC(=O)[C@@H]1CCCCNC(=O)OCCC[C@H](C(=O)NO)[C@@H](Cc2ccc(-c3ccccc3C(F)(F)F)cc2)C(=O)N1`, the Ki is 1.87 µM in [1]; 0.442 µM on Collagenase 3; greater than 2 µM in test [3]; 0.428 µM on Neutrophil collagenase; 0.0015 µM in test [4]; greater than 2 µM in test [5]. Further, the Ki (on Interstitial collagenase [6]; in test [8]; in [9]; on Stromelysin-1; on Stromelysin-2; in [10]) was greater than 2 µM throughout. On Matrilysin, the Ki turned out to be 1.34 µM. For the same molecule, 0.18 µM corresponded to half-maximal inhibition in the test filed under Homo sapiens [2] (IC50).

As for `O=C1NCCCC[C@@H](C(=O)NCC(=O)N2CCOCC2)NC(=O)[C@H](Cc2ccc(-c3cc(Cl)cc(Cl)c3)cc2)[C@@H](C(=O)NO)CCCO1`, the Ki was 0.05 µM in [1], 0.0028 µM in [4], greater than 2 µM on Interstitial collagenase [6] and 0.183 µM in [8]. Moreover, half-maximal inhibition in the test listed under Homo sapiens [2] (IC50) was put at 0.227 µM. Moreover, in the test filed under Homo sapiens [7], the Bound is 83%.

As for `O=C1NCCCC[C@@H](C(=O)NCC(=O)N2CCNCC2)NC(=O)[C@H](Cc2ccc(-c3ccccc3C(F)(F)F)cc2)[C@@H](C(=O)NO)CCCO1`, the Ki in test [1] is 0.7 µM; at Collagenase 3, 0.05 µM; in test [3] it was greater than 2 µM; on Neutrophil collagenase, 0.672 µM; in [4] it was 0.0017 µM; in test [5] it was 0.39 µM. Further, the Ki at Interstitial collagenase [6] is greater than 2 µM; in test [8], 1.79 µM; in test [9] it was greater than 2 µM; on Stromelysin-1 it was 0.582 µM; at Stromelysin-2 it was greater than 2 µM; in test [10] it was greater than 2 µM. For the same molecule, at Matrilysin, the affinity corresponds to a Ki of 0.177 µM. Moreover, in the test filed under Homo sapiens [2], the IC50 is 0.06 µM. In addition, the Bound in the test listed under Homo sapiens [7] was determined as 36%.
